Measured values: ChEMBL document CHEMBL1671855, “Establishment of a cell-based assay for screening of compounds inhibiting very early events in the cytomegalovirus replication cycle and characterization of a compound identified using the assay” (Antimicrob Agents Chemother, 2008)
pEC50: −log10 of the molar value. The source made the active and inactive calls. The rule behind the calls is not given here.

What was measured:
[1] = Antiviral activity against Murine cytomegalovirus strain Smith infected in mouse NIH 3T3 cells after 4 to 5 days by plaque reduction assay; format: functional, cell-based; conditions: Murid betaherpesvirus 1, NIH3T3
Summary of the method: (§1)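 Semiconfluent fibroblasts (HCMV Towne in HFL, GPCMV in guinea pig lung fibroblasts, MCMV Smith in NIH 3T3) in 12-well plates inoculated with 50 or 100 PFU, centrifuged 600 × g 30 min, 1–2 h at 37°C; inoculum replaced by twofold compound dilutions in 1% methylcellulose, 4% FBS. Incubation 4–5 d MCMV, 6–7 d GPCMV, 10–12 d HCMV; crystal violet/formalin stain, plaques counted, triplicate; EC50 by linear regression of log concentration vs % plaque reduction.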

Caviid betaherpesvirus 2 = experiment: Antiviral activity against Guinea pig cytomegalovirus (strain 22122; ATCC VR-682) infected in guinea pig lung fibroblast after 6 to 7 days by plaque reduction assay; format: functional, organism-based; summary of the method: as §1
Human betaherpesvirus 5 [2] = experiment: Antiviral activity against Human cytomegalovirus Towne infected in human HFL after 10 to 12 days by plaque reduction assay; format: functional, organism-based; conditions: Human betaherpesvirus 5, Towne; summary of the method: as §1
Human betaherpesvirus 5 [3] = experiment: Antiviral activity against Human cytomegalovirus Towne infected in human hTERT-BJ1 cells assessed as inhibition of virus induced infection after 24 hrs post infection by luciferase reporter gene assay; format: functional, organism-based; conditions: BJ
Summary of the method: (§2)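 hTERT-BJ1 cells (3 × 10^4/well, 96-well) infected next day with 2 × 10^3 PFU HCMV Towne and given 20 μM compound or DMSO over varied windows: added at set times and kept to harvest, removed at set times, or present 24 h from set start times. Luciferase measured at 48 h p.i. in three wells; mean and SD.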

Human betaherpesvirus 5 [4] = experiment: Antiviral activity against Human cytomegalovirus Towne infected in human hTERT-BJ1 cells assessed as inhibition of virus induced infection after 12 hrs post infection by luciferase reporter gene assay; format: functional, organism-based; conditions: BJ; summary of the method: as §2
Human betaherpesvirus 5 [5] = experiment: Antiviral activity against Human cytomegalovirus Towne infected in human hTERT-BJ1 cells assessed as decrease in IE2 mRNA level at 5 uM after 24 hrs by immunofluorescent assay; format: functional, organism-based; conditions: BJ
Human betaherpesvirus 5 [6] = experiment: Antiviral activity against 0.05 MOI Human cytomegalovirus Towne infected in human hTERT-BJ1 cells assessed as decrease in IE2 gene expression at 15 uM after 24 hrs by […]; format: functional, organism-based; conditions: BJ
Summary of the method: (§3)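 hTERT-BJ1 cells (4 × 10^5 per T12.5 flask) infected with HCMV at MOI 0.05, cultured with DMSO, 15 μM roscovitine or 20 μM test compound for set periods; cells washed with PBS, stored at −80°C, total RNA purified; IE1, IE2 and G6PD transcripts by quantitative RT-PCR, IE1/IE2 given as CT after normalization to G6PD; triplicate experiments, mean and SD.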

Human betaherpesvirus 5 [7] = experiment: Antiviral activity against Human cytomegalovirus RC256 infected in human hTERT-BJ1 cells after 1 hr by Immunostaining and Xgal staining; format: functional, organism-based; conditions: Human betaherpesvirus 5, RC256, BJ
Summary of the method: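 hTERT-BJ1 cells infected with HCMV RC256, a β-galactosidase-expressing recombinant Towne strain, in the presence of various compound concentrations; infected cells counted after X-Gal staining to derive EC50.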

Human betaherpesvirus 5 [8] = experiment: Antiviral activity against 3 MOI Human cytomegalovirus Towne infected in human hTERT-BJ1 cells assessed as inhibition of viral DNA replication at 5 uM by qPCR; format: functional, organism-based; conditions: BJ
Summary of the method: (§4)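 hTERT-BJ1 cells infected with HCMV at MOI 0.05 or 3.0, cultured for set durations with DMSO, 20 μM or 5 μM compound; DNA extracted (QIAamp) and HCMV UL83 and human albumin genes quantified by qPCR against plasmid and cellular DNA standards; viral copies divided by albumin copies as copies per cell; triplicate experiments, mean and SD.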

Human betaherpesvirus 5 [9] = experiment: Antiviral activity against 0.05 MOI Human cytomegalovirus Towne infected in human hTERT-BJ1 cells assessed as decrease in IE2 gene expression at 20 uM after 24 hrs by […]; format: functional, organism-based; conditions: BJ; summary of the method: as §3
Human betaherpesvirus 5 [10] = experiment: Antiviral activity against Human cytomegalovirus Towne infected in human hTERT-BJ1 cells assessed as inhibition of attachment of virus particles to the cell surface at 1 mg/ml after 2 hrs post infection by quantitative PCR; format: functional, organism-based; conditions: BJ
[11] = Selectivity index, ratio of CC50 for human hTERT-BJ1 cells to EC50 for Human cytomegalovirus Towne; format: toxicity, cell-based, BJ; conditions: read-out: Selectivity Index
Human betaherpesvirus 5 [12] = experiment: Antiviral activity against 3 MOI Human cytomegalovirus Towne infected in human hTERT-BJ1 cells assessed as inhibition of viral DNA replication at 20 uM by qPCR; format: functional, organism-based; conditions: BJ; summary of the method: as §4
Human betaherpesvirus 5 [13] = experiment: Antiviral activity against 0.05 MOI Human cytomegalovirus Towne infected in human hTERT-BJ1 cells assessed as inhibition of viral DNA replication at 20 uM by qPCR; format: functional, organism-based; conditions: BJ; summary of the method: as §4
Human betaherpesvirus 5 [14] = experiment: Antiviral activity against Human cytomegalovirus Towne infected in human hTERT-BJ1 cells assessed as decrease in ICP22 mRNA level at 20 uM after 48 hrs by immunofluorescent assay; format: functional, organism-based; conditions: BJ
Human betaherpesvirus 5 [15] = experiment: Antiviral activity against 0.05 MOI Human cytomegalovirus Towne infected in human hTERT-BJ1 cells assessed as inhibition of viral DNA replication at 5 uM by qPCR; format: functional, organism-based; conditions: BJ; summary of the method: as §4
Human betaherpesvirus 5 [16] = experiment: Antiviral activity against Human cytomegalovirus Towne infected in human hTERT-BJ1 cells assessed as inhibition of attachment of virus particles to the cell surface at 20 uM after 2 hrs post infection by quantitative PCR; format: functional, organism-based; conditions: BJ
[17] = Cytotoxicity against HLF cells; format: cell-based; conditions: human
Summary of the method: (§5)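 Cells at 20–25% confluence in 96-well plates cultured 2–4 days with twofold serial compound dilutions or matching DMSO; supernatant removed, cells rinsed, viability read as ATP luminescence (CellTiter-Glo); triplicate; 50% cytotoxic concentration from log concentration vs RLU plot.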

Human betaherpesvirus 5 [18] = experiment: Antiviral activity against Human cytomegalovirus AD169 infected in human U4C-48 cells assessed as decrease in viral titer by luciferase reporter gene assay; format: functional, organism-based; conditions: Human betaherpesvirus 5, AD169, U4C-48
Human betaherpesvirus 5 [19] = experiment: Antiviral activity against Human cytomegalovirus Towne infected in human hTERT-BJ1 cells assessed as decrease in IE1 mRNA level at 5 uM after 24 hrs by immunofluorescent assay; conditions: BJ
Human betaherpesvirus 5 [20] = experiment: Antiviral activity against Human cytomegalovirus Towne infected in human hTERT-BJ1 cells assessed as inhibition of virus induced infection after 48 hrs post infection by luciferase reporter gene assay; format: functional, organism-based; conditions: BJ; summary of the method: as §2
Human betaherpesvirus 5 [21] = experiment: Antiviral activity against Human cytomegalovirus Towne infected in human hTERT-BJ1 cells assessed as decrease in G6PD gene expression at 20 uM after 24 hrs by RT-PCR; format: functional, organism-based; conditions: BJ; summary of the method: as §3
Human betaherpesvirus 5 [22] = experiment: Antiviral activity against human cytomegalovirus Towne infected in human U4C-48 cells assessed as decrease in viral titer by luciferase reporter gene assay; format: functional, organism-based; conditions: Human betaherpesvirus 5, Towne
Summary of the method: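 U4C-48 reporter cells (U373MG carrying TRL4 promoter-luciferase) infected with HCMV laboratory strain or clinical isolates and cultured 2 days with compound dilutions; luciferase read by chemiluminescence, triplicate. EC50 taken as concentration reducing luciferase to the level of cells given half the virus inoculum.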

Human betaherpesvirus 5 [23] = experiment: Antiviral activity against 0.05 MOI Human cytomegalovirus Towne infected in human hTERT-BJ1 cells assessed as decrease in IE1 gene expression at 20 uM after 24 hrs by RT-PCR; format: functional, organism-based; conditions: BJ; summary of the method: as §3
Human betaherpesvirus 5 [24] = experiment: Antiviral activity against Human cytomegalovirus Towne infected in human hTERT-BJ1 cells assessed as inhibition of virus induced infection after 6 hrs post infection by luciferase reporter gene assay; format: functional, organism-based; conditions: BJ; summary of the method: as §2
[25] = Selectivity index, ratio of CC50 for human lung fibroblast cells to EC50 for Human cytomegalovirus Towne; format: toxicity, cell-based; conditions: read-out: Selectivity Index
Human betaherpesvirus 5 [26] = experiment: Antiviral activity against 0.05 MOI Human cytomegalovirus Towne infected in human hTERT-BJ1 cells assessed as decrease in IE1 gene expression at 15 uM after 24 hrs by RT-PCR; format: functional, organism-based; conditions: BJ; summary of the method: as §3
[27] = Cytotoxicity against human hTERT-BJ1 cells; format: cell-based, BJ; summary of the method: as §5
Human betaherpesvirus 5 [28] = experiment: Antiviral activity against Human cytomegalovirus Towne infected in human hTERT-BJ1 cells assessed as decrease in G6PD gene expression at 15 uM after 24 hrs by RT-PCR; format: functional, organism-based; conditions: BJ; summary of the method: as §3

SMILES: Nc1nc2c(ncn2COC(CO)CO)c(=O)[nH]1 [GANCICLOVIR]
- pEC50 [1]: 5.24
- pEC50 (Caviid betaherpesvirus 2): 4.59
- pEC50 (Human betaherpesvirus 5 [2]): 5.85

SMILES: NC(=O)C1CCN(c2c(Cl)cncc2Cl)CC1
- inhibition (Human betaherpesvirus 5 [3]): Active
- inhibition (Human betaherpesvirus 5 [4]): Active
- inhibition (Human betaherpesvirus 5 [5]): Active
- Activity (Human betaherpesvirus 5 [6]): Active
- pEC50 [1]: 5.52
- pEC50 (Human betaherpesvirus 5 [7]): 5.46
- inhibition (Human betaherpesvirus 5 [8]): Active
- Activity (Human betaherpesvirus 5 [9]): Active
- inhibition (Human betaherpesvirus 5 [10]): Active
- selectivity ratio [11]: > 10
- inhibition (Human betaherpesvirus 5 [12]): Active
- inhibition (Human betaherpesvirus 5 [13]): Active
- inhibition (Human betaherpesvirus 5 [14]): Active
- inhibition (Human betaherpesvirus 5 [15]): Active
- inhibition (Human betaherpesvirus 5 [16]): inactive
- pEC50 (Caviid betaherpesvirus 2): 5.21
- pEC50 (Human betaherpesvirus 5 [2]): 5.60
- CC50 [17]: 100 µM
- pEC50 (Human betaherpesvirus 5 [18]): 5.30
- inhibition (Human betaherpesvirus 5 [19]): Active
- inhibition (Human betaherpesvirus 5 [20]): inactive
- Activity (Human betaherpesvirus 5 [21]): inactive
- pEC50 (Human betaherpesvirus 5 [22]): 5.30
- Activity (Human betaherpesvirus 5 [23]): Active
- inhibition (Human betaherpesvirus 5 [24]): Active
- selectivity ratio [25]: > 10
- Activity (Human betaherpesvirus 5 [26]): Active
- CC50 [27]: 100 µM
- Activity (Human betaherpesvirus 5 [28]): inactive
